Measurements published in ChEMBL document CHEMBL1221320, “N(G)-Acyl-argininamides as NPY Y(1) receptor antagonists: Influence of structurally diverse acyl substituents on stability and affinity” (Bioorg Med Chem, 2010).

Experiments:
[1] = Distribution coefficient, log D of the compound; assay type: physicochemical; settings: octanol/water
Outline: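 Calculated at pH 7.4 by ACD software. Experimental values came from RP-HPLC on a C18 column at 25 °C and 0.30 mL/min, using 10 mM ammonium acetate pH 7.4 versus acetonitrile (5→98% over 30 min). Injection was 2 µL of a 1 mM DMSO solution with diode-array detection. Retention time was calibrated against six reference compounds.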

[2] = biological target: T1, Neuropeptide Y receptor type 1 (Homo sapiens, UniProt P25929); assay: Displacement of [3H]UR-MK114 from NPY1 receptor in human SK-N-MC cells; assay type: cell-based
T1 sequence (P25929 whole entry): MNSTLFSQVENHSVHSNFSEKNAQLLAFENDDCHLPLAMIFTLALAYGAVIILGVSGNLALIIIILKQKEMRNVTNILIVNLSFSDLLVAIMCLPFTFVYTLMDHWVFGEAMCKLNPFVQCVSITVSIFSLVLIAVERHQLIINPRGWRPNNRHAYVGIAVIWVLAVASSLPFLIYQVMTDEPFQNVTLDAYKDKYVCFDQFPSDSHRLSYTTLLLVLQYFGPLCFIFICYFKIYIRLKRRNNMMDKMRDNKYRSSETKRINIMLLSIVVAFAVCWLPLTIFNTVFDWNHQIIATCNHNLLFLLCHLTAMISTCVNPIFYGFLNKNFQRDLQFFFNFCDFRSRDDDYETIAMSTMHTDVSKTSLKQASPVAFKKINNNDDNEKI
Outline: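 Data were fitted with four-parameter sigmoidal curves. IC50 was converted to Ki by Cheng–Prusoff using the radioligand KD. Mean ± SEM of two or three independent experiments. Assay period from solution preparation to read-out was 60–90 min.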

[3] = biological target: T2, Neuropeptide Y receptor type 1 (Homo sapiens) (UniProt P25929); assay: Antagonist activity at NPY1 receptor in human HEL cells assessed as inhibition of NPY-induced calcium mobilization by Fura-2 assay; assay type: functional, cell-based
T2 sequence (whole entry): T1 sequence (P25929 whole entry)

Question: For `COC(=O)CCNC(=O)CCCCCCC(=O)NC(N)=NCCC[C@@H](NC(=O)C(c1ccccc1)c1ccccc1)C(=O)NCc1ccc(O)cc1`, which logD ([1]; read-out: logD) is on record?
Answer: The logD was 2.9.

Question: What about the Ki ([2]; read-out: Ki) of the same molecule?
Answer: Its Ki is 260 nM.

Question: Which logD ([1]; read-out: logD) does the source give for `N=C(NCCC[C@@H](NC(=O)C(c1ccccc1)c1ccccc1)C(=O)NCc1ccc(O)cc1)NC(=O)CCCCCCC(=O)NCCN` here?
Answer: Its logD is -0.3.

Question: And the Ki ([2]; read-out: Ki)?
Answer: Its Ki is 130 nM.

Question: And the Kb [3]?
Answer: The Kb was 230 nM.

Question: With `N=C(NCCC[C@@H](NC(=O)C(c1ccccc1)c1ccccc1)C(=O)NCc1ccc(O)cc1)NC(=O)CCCCCCC(=O)NCCC(=O)O` as the molecule, how does the Kb [3] read?
Answer: The Kb was 450 nM.

Question: Which logD ([1]; read-out: logD) does the source give for `NCc1cn(CCCC(=O)NC(N)=NCCC[C@@H](NC(=O)C(c2ccccc2)c2ccccc2)C(=O)NCc2ccc(O)cc2)nn1` here?
Answer: The logD was 1.7.

Question: And the Ki ([2]; read-out: Ki)?
Answer: The Ki was 6.7 nM.

Question: With `N=C(NCCC[C@@H](NC(=O)C(c1ccccc1)c1ccccc1)C(=O)NCc1ccc(O)cc1)NC(=O)CCC(=O)NCCN` as the molecule, how does the logD ([1]; read-out: logD) read?
Answer: The logD was -1.3.

Question: With `N=C(N)NCCNC(=O)CCC(=O)NC(=N)NCCC[C@@H](NC(=O)C(c1ccccc1)c1ccccc1)C(=O)NCc1ccc(O)cc1` as the molecule, how does the logD ([1]; read-out: logD) read?
Answer: The logD was -1.4.

Question: For `COC(=O)CCCCCCC(=O)NC(=N)NCCC[C@@H](NC(=O)C(c1ccccc1)c1ccccc1)C(=O)NCc1ccc(O)cc1`, which Kb [3] is on record?
Answer: The Kb was 0.06 nM.

Question: For `CCCCCCCCCCCCCCCC(=O)NC(=N)NCCC[C@@H](NC(=O)C(c1ccccc1)c1ccccc1)C(=O)NCc1ccc(O)cc1`, which Kb [3] is on record?
Answer: Its Kb is 170 nM.

Question: Which Kb [3] does the source give for `N=C(NCCC[C@@H](NC(=O)C(c1ccccc1)c1ccccc1)C(=O)NCc1ccc(O)cc1)NC(=O)CCCn1cc(CN)nn1` here?
Answer: Its Kb is 14 nM.

Question: Which results are given for `COC(=O)CCCCCCC(=O)NC(N)=NCCC[C@@H](NC(=O)C(c1ccccc1)c1ccccc1)C(=O)NCc1ccc(O)cc1`?
Answer: logD ([1]; read-out: logD): 3.9; Ki ([2]; read-out: Ki): 0.9 nM

Question: With `N=C(NCCC[C@@H](NC(=O)C(c1ccccc1)c1ccccc1)C(=O)NCc1ccc(O)cc1)NC(=O)CCC(=O)NCCNC(=O)c1ccc(F)cc1` as the molecule, how does the logD ([1]; read-out: logD) read?
Answer: Its logD is 3.5.

Question: With `N=C(N)NCCCCCC(=O)NC(=N)NCCC[C@@H](NC(=O)C(c1ccccc1)c1ccccc1)C(=O)NCc1ccc(O)cc1` as the molecule, how does the logD ([1]; read-out: logD) read?
Answer: Its logD is -0.3.

Question: What about the Ki ([2]; read-out: Ki) of the same molecule?
Answer: The Ki was 51 nM.

Question: And the Kb [3]?
Answer: Its Kb is 18 nM.

Question: For `N=C(NCCC[C@@H](NC(=O)C(c1ccccc1)c1ccccc1)C(=O)NCc1ccc(O)cc1)NC(=O)CCC(=O)OC[C@H]1O[C@@H](O)[C@H](O)[C@@H](O)[C@H]1O`, which logD ([1]; read-out: logD) is on record?
Answer: The logD was 0.9.

Question: What about the Ki ([2]; read-out: Ki) of the same molecule?
Answer: The Ki was 41 nM.

Question: What about the Kb [3] of the same molecule?
Answer: Its Kb is 510 nM.

Question: For `CC(=O)OC[C@@H](OC(C)=O)[C@@H](OC(C)=O)[C@H](OC(C)=O)[C@@H](OC(C)=O)C(=O)NC(=N)NCCC[C@@H](NC(=O)C(c1ccccc1)c1ccccc1)C(=O)NCc1ccc(O)cc1`, which Kb [3] is on record?
Answer: Its Kb is 110 nM.

Question: Which logD ([1]; read-out: logD) does the source give for `CCC(=O)NCCNCCNC(=O)CCC(=O)NC(=N)NCCC[C@@H](NC(=O)C(c1ccccc1)c1ccccc1)C(=O)NCc1ccc(O)cc1` here?
Answer: Its logD is -0.6.

Question: For `COC(=O)CCNC(=O)CCCCCCC(=O)NC(=N)NCCC[C@@H](NC(=O)C(c1ccccc1)c1ccccc1)C(=O)NCc1ccc(O)cc1`, which Kb [3] is on record?
Answer: Its Kb is 170 nM.

Question: Which Ki ([2]; read-out: Ki) does the source give for `CCCCCCCCCCCCC#CC#CCCCCCCCCC(=O)NC(=N)NCCC[C@@H](NC(=O)C(c1ccccc1)c1ccccc1)C(=O)NCc1ccc(O)cc1` here?
Answer: Its Ki is 1500 nM.

Question: And the Kb [3]?
Answer: The Kb was 140 nM.

Question: Which results are given for `N=C(NCCC[C@@H](NC(=O)C(c1ccccc1)c1ccccc1)C(=O)NCc1ccc(O)cc1)NC(=O)CCCn1cc(CO)nn1`?
Answer: logD ([1]; read-out: logD): 1.8; Ki ([2]; read-out: Ki): 3 nM; Kb [3]: 0.4 nM

Question: What does the source list for `N=C(NCCC[C@@H](NC(=O)C(c1ccccc1)c1ccccc1)C(=O)NCc1ccc(O)cc1)NC(=O)c1ccc2ccc3cccc4ccc1c2c34`?
Answer: logD ([1]; read-out: logD): 7.2; Ki ([2]; sk-n-mc): Not Active

Question: Which logD ([1]; read-out: logD) does the source give for `N=C(NCCC[C@@H](NC(=O)C(c1ccccc1)c1ccccc1)C(=O)NCc1ccc(O)cc1)NC(=O)CCCc1ccc2ccc3cccc4ccc1c2c34` here?
Answer: Its logD is 7.6.

Question: What about the Ki ([2]; read-out: Ki) of the same molecule?
Answer: Its Ki is 270 nM.

Question: With `CCCCCCCCCCCCCCCC(=O)NC(N)=NCCC[C@@H](NC(=O)C(c1ccccc1)c1ccccc1)C(=O)NCc1ccc(O)cc1` as the molecule, how does the logD [1] read?
Answer: The logD was 9.4.

Question: What about the Ki ([2]; read-out: Ki) of the same molecule?
Answer: The Ki was 460 nM.

Question: With `CC(=O)OC[C@@H](OC(C)=O)[C@@H](OC(C)=O)[C@H](OC(C)=O)[C@@H](OC(C)=O)C(=O)NC(N)=NCCC[C@@H](NC(=O)C(c1ccccc1)c1ccccc1)C(=O)NCc1ccc(O)cc1` as the molecule, how does the logD ([1]; read-out: logD) read?
Answer: The logD was 3.5.

Question: And the Ki ([2]; read-out: Ki)?
Answer: Its Ki is 83 nM.

Question: With `N=C(NCCC[C@@H](NC(=O)C(c1ccccc1)c1ccccc1)C(=O)NCc1ccc(O)cc1)NC(=O)COCCOCCOCC(=O)NCCNC(=O)c1ccc2ccc3cccc4ccc1c2c34` as the molecule, how does the logD ([1]; read-out: logD) read?
Answer: The logD was 6.

Question: And the Ki ([2]; read-out: Ki)?
Answer: The Ki was 59 nM.

Question: Which logD ([1]; read-out: logD) does the source give for `N=C(N)NCCC[C@@H](NC(=O)C(c1ccccc1)c1ccccc1)C(=O)NCc1ccc(O)cc1` here?
Answer: Its logD is 0.7.

Question: For `N=C(NCCC[C@@H](NC(=O)C(c1ccccc1)c1ccccc1)C(=O)NCc1ccc(O)cc1)NC(=O)CCCCCCC(=O)NCCC(=O)OCc1ccccc1`, which logD ([1]; read-out: logD) is on record?
Answer: Its logD is 4.6.

Question: What about the Ki ([2]; read-out: Ki) of the same molecule?
Answer: The Ki was 40 nM.

Question: And the Kb [3]?
Answer: The Kb was 1.1 nM.

Question: Which logD ([1]; read-out: logD) does the source give for `NC(=NCCC[C@@H](NC(=O)C(c1ccccc1)c1ccccc1)C(=O)NCc1ccc(O)cc1)NC(=O)CCCCCCC(=O)NCCC(=O)O` here?
Answer: The logD was 0.7.

Question: And the Ki ([2]; read-out: Ki)?
Answer: The Ki was 73 nM.

Question: For `N=C(NCCC[C@@H](NC(=O)C(c1ccccc1)c1ccccc1)C(=O)NCc1ccc(O)cc1)NC(=O)CCC(=O)NCCNCCN`, which logD ([1]; read-out: logD) is on record?
Answer: Its logD is -1.8.
